Assay outcomes deposited in PubChem by SRMLSC.
Lung fibro prol: blocks proliferation of human lung fibroblasts. hit rate 1.1% among 85,000. viability, % at 10 µM. LL 47 human lung fibroblast viability, ATP luminescence; hits give low values;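 active = viability at or below 50% in the single dose screen; inactive = viability above 50%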;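 note: compound exposure lasted 72 h before the ATP readout; 100% = median luminescence of untreated cell-only wells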
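Test system: LL 47 human lung fibroblasts / Incubation: 72 h compound exposure at 37 °C after overnight plating / Technique: luminescent ATP detection, CellTiter-Glo / Compound dosing: 0.1% DMSO in all compound wells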
HUVEC prolif 384: blocks proliferation of human endothelial cells. HUVEC proliferation, CellTiter-Glo luminescence, 72 h; hits give low values. viability, % at 10 µM (by protocol). hit rate 1.1% among 86,000. AID 648;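 active = viability at or below 30%; inactive = viability above 30%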;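 note: 100% = median luminescence of DMSO-only cell control wells on each plate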
HCT116 bCat-KO: beta-catenin-lacking colon tumor cell growth suppression; HCT116 beta-catenin knockout viability, CellTiter-Glo, 60 h; hits give low values; viability, % at 10 µM; hit rate 1.5% among 140,000; AID 818;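 active = viability at or under a set limit, the compound median less 4 SD, cut at about 6% in these data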;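 note: 0% = Hyamine 1622 control at 20 µM and 100% = untreated cell control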
HCT116 PTEN-null: suppresses growth of cells with PTEN deletion; HCT116 PTEN-null viability, CellTiter-Glo, 60 h; hits give low values; viability, % at 10 µM; hit rate 1.2% among 140,000; AID 827;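 active = viability at or below a set limit, 4 SD under the median of all tested compounds, cut at about 3.7% in these data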;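 note: PTEN knockout HCT116 line with beta catenin targeted HCT116 as companion control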
H69AR growth 86K: blocks growth of human H69AR lung tumor cells. H69AR lung tumor viability, ATP luminescence, 72 h; hits give low values. viability, % at 10 µM. hit rate 6% among 85,000;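 active = viability at or below 40%; inactive = viability above 40%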;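 note: multidrug resistant small cell line overexpressing MRP-1 efflux transporter; 100% = mean luminescence of untreated control wells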
* hit, by the source's call; . = not tested or not shown. Only a selection was taken, and hits are over-represented in it overall.

SMILES	Lung fibro prol	HUVEC prolif 384	HCT116 bCat-KO	HCT116 PTEN-null	H69AR growth 86K
Fc1cccc(Nc2ncnc3c2cnn3-c2ccccc2)c1	86	76	.	.	14*
CC1=C(C(=O)Nc2ccc(Cl)cc2)C2(CCCCC2)C(C(N)=O)C(=S)N1 (stereo not drawn)	.	.	83	81	.
COc1ccc2nc(SCC(=O)Nc3ccc(S(=O)(=O)N4CCCC4)cc3)c(C#N)cc2c1	100	91	73	78	6.0*
O=C(Cn1cnc2ccccc21)Nc1cc(C(F)(F)F)ccc1N1CCOCC1	97	108	80	75	97
CC1=C(C(=O)OCc2ccc3c(c2)OCO3)C(c2ccccc2OCc2ccccc2)NC(=O)N1 (stereo not drawn)	96	86	60	56	77
COc1ccc2oc(=O)c(/C(C)=N/NC(=O)c3ccncc3)cc2c1	.	.	98	98	.
COc1ccc(C(=O)Nc2cccc(C)c2)cc1S(=O)(=O)N1CCOCC1	99	92	78	91	90
Cn1c(C(=O)OCC(=O)NCCc2ccccc2)cc2sccc21	91	93	102	98	94
O=C(CSc1nc2ccccc2s1)N1CCCCC1	114	104	88	110	76
Cc1ccc(-n2nc(C)c3c(C)c(CCC(=O)NCc4ccccc4)c(C)nc32)cc1	77	66	77	78	32*
Cc1cc(C)nc(SCC(=O)c2ccc3c(c2)OCCO3)n1	.	.	99	99	.
O=C(Nc1ccc(Cl)cc1C(=O)NCC1CCCO1)c1ccc(Cl)cc1Cl (stereo not drawn)	.	.	93	84	.
CCCCn1c(=O)[nH]c(=O)c2c1nc(-c1ccc(-c3ccccc3Br)o1)n2CCOC	39*	44	34	41	47
COc1ccc(N(CC(=O)NCc2cccnc2)S(=O)(=O)c2c(C)nn(C)c2C)cc1	104	104	89	80	98
COc1ccc(CCN2CCC(Nc3nc4ccccc4n3Cc3ccc(F)cc3)CC2)cc1	2.1*	1.9*	1.0*	1.2*	1.5*
CCS(=O)(=O)CCSc1nc2ccccc2o1	111	112	96	87	89
COc1cc2c(cc1NC(=O)CSc1cccc[n+]1[O-])oc1ccccc12	.	.	70	76	.
CCCNC(=O)c1c(NC(=O)C2COc3ccccc3O2)sc2c1CCCC2 (stereo not drawn)	13*	40	38	21	29*
C/C=C(\CS(=O)(=O)c1ccccc1)S(=O)(=O)c1ccccc1	64	89	52	36	25*
Cc1cccc(OCCN2CSC(=S)N(C)C2)c1	61	21*	7	31	1.5*
Cc1nn(C)c(Oc2ccc(Cl)cc2)c1C(=O)Nc1ccc(F)cc1F	.	.	98	94	.
O=C(Nc1nccs1)c1cccc(NC(=O)c2ccco2)c1	99	84	81	85	65
O=Cc1ccccc1OCCOc1ccccc1C=O	54	47	15	11	23*
Cc1nnc2n(-c3ccccc3)c(=O)c3c4c(sc3n12)COC(C(C)C)C4 (stereo not drawn)	101	99	97	95	79
COc1cc(-c2nnc(-c3ccc(N4CCOCC4)cc3)o2)cc(OC)c1OC	95	84	74	76	17*
SMILES	Lung fibro prol	HUVEC prolif 384	HCT116 bCat-KO	HCT116 PTEN-null	H69AR growth 86K
CN(C)CCCNC(=O)c1ccccn1	98	94	100	94	91
CC(=O)c1cccc2c(O)c(C3=Nc4ccccc4C3=O)[nH]c12	61	36	38	35	1.5*
CC1(C)Cc2c(cnn2-c2ccccc2)-c2c1c1ccccc1n2CC(O)CCl (stereo not drawn)	92	60	72	66	25*
Cc1ccccc1Oc1cc(-n2ncc(Cl)c(Cl)c2=O)ncn1	.	.	1.6*	1.9*	.
O=C(/C=C/c1c(F)cccc1Cl)c1ccc(F)cc1	.	.	4.3*	2.4*	.
CCOC(=O)C(C)Oc1ccc(=O)n(-c2ccccc2)n1 (stereo not drawn)	97	98	91	87	89
COc1ccc(NC(=O)CCC(=O)N/N=C/c2ccc([N+](=O)[O-])s2)cc1	.	.	1.4*	1.1*	.
CC1=C(C(=O)OC2CCCCCCC2)C(c2cc3c(cc2Br)OCO3)CC(=O)N1 (stereo not drawn)	91	5.0*	47	27	5.8*
COc1ccc(-c2[nH]ncc2-c2ccc(Cl)cc2)c(O)c1	88	52	89	72	14*
CCOc1cc2[nH]c(=O)n(CCCCCC(=O)NCc3ccc4c(c3)OCO4)c(=O)c2cc1OCC	34*	31	.	.	18*
CC(C)CCn1c(-c2nonc2N)nc2ccccc21	81	70	53	50	11*
COc1cc(NC(=O)CN(C)C2CCCCC2)c(C)cc1[N+](=O)[O-]	.	.	84	86	.
O=C(Nc1ccc2nc(-c3ccc(Br)o3)[nH]c2c1)c1ccco1	114	69	104	93	51
COc1cc(C2C(C#N)=C(N)Oc3cc(O)ccc32)cc2c1OCO2 (stereo not drawn)	89	42	67	62	24*
CCOC(=O)COc1ccc(S(=O)(=O)Nc2ccc(C)cc2)cc1	16*	11*	97	93	94
O=C(Cc1ccc(Cl)cc1)Oc1cccc2cccnc12	.	.	4.2*	3.0*	.
O=C(CN1CCN(Cc2cccc(Cl)c2)C1=O)NCc1ccccn1	97	106	101	101	94
CCOc1ccc(C(=O)NC(=S)NC2CCCC2)cc1[N+](=O)[O-]	.	.	90	91	.
O=C(COc1ccccc1)Nc1nc2ccccc2[nH]1	99	102	99	99	102
COCc1nnc(NC(=O)c2ccc(S(=O)(=O)N3CCCCCC3)cc2)o1	89	83	32	28	43
O=S(=O)(c1ccc2oc(-c3ccncc3)nc2c1)c1ccc2oc(-c3ccncc3)nc2c1	94	101	.	.	73
COC(=O)/C=c1/s/c(=C(/C#N)C(=O)N2CCCCC2)n(-c2ccccc2)c1=O	102	86	90	99	36*
Cc1ccc(OCc2nnc(SCC(=O)c3ccccc3)n2Cc2ccco2)cc1	.	.	66	73	.
CN1CC(c2ccc(Cl)c(Cl)c2)[C@@]2(COc3ccccc3C2=O)[C@@]12C(=O)Nc1ccccc12 (stereo partly drawn)	.	.	4.7*	2.9*	.
NS(=O)(=O)c1ccc(CCNc2nc(CN3CCOCC3)nc3sc4c(c23)CCC4)cc1	97	85	.	.	16*
O=c1oc(-c2ccccc2NS(=O)(=O)c2ccc3ccccc3c2)nc2ccccc12	.	.	89	90	.
Oc1ccc(CNc2ccc(F)cc2)c2cccnc12	85	77	12	10	55
CCCCOc1ccccc1NC(=O)CC1SC(=NCC)N(CC)C1=O (stereo not drawn)	95	99	88	83	92
